Published values of several laboratories.
Compare with care: the assays were run in different laboratories.
Target: Serine/threonine-protein kinase PAK 5 (PAK5, Homo sapiens, UniProt Q9P286)

Cn1cc(-c2cccc(N3CCc4c(sc5c4CC(C)(C)C5)C3=O)c2CO)cc(Nc2ccncn2)c1=O
inhibition (enzyme activity, inhibitor; 1 µM): 4%

COc1cc(Nc2ncc(F)c(Nc3ccc4c(n3)NC(=O)C(C)(C)O4)n2)cc(OC)c1OC
inhibition (binding; 10 µM): 100%

Cn1cc(-c2cc(F)cc(N3CCn4c(cc5c4CCCC5)C3=O)c2CO)cc(Nc2ccc(N3CCN(C4COC4)CC3)cn2)c1=O
inhibition (enzyme activity, inhibitor; 0.1 µM): 10%

Nc1ncc(-c2nc(N3CCOCC3)nc(N3CCOCC3)n2)c(C(F)F)n1
remaining binding (binding, competition with immobilised ligand; 10 µM): 52%

C#Cc1n[nH]c2c(-c3cn(C(C)c4ccccn4)c(=O)[nH]c3=O)cc(F)cc12 (stereo not shown)
inhibition (enzyme activity, inhibitor; 1 µM): -3.8%

COc1ncccc1-c1cnn2ccc(N3CCN(C(=O)OC(C)C)CC3)nc12
remaining binding (binding, competition with immobilised ligand; 1 µM): 100%

Cn1cncc1[C@@](O)(COc1ccc(C#N)cc1-c1ccc(OC(F)(F)F)cc1)c1ccc(C#N)cc1
remaining binding (cell-free assay, competition with immobilised ligand; 1 µM): 100%

O=c1[nH]c2ccccc2n1C1CCN(Cc2ccc(-c3[nH]c4cc5ncnc5cc4nc3-c3ccccc3)cc2)CC1
remaining signal (cell-free assay; 0.5 µM): 110%

N#CC1(c2ccccn2)CCN(Cc2cc(C(=O)O)c(=O)n3ccccc23)CC1
remaining binding (cell-free assay, competition with immobilised ligand; 1 µM): 96%

Cc1nn(C)cc1-c1nc2c(N3CCN(Cc4ccc(Cl)cc4)CC3)c(Cl)cnc2[nH]1
remaining binding (binding, competition with immobilised ligand; 1 µM): 83%
